Experimental data: the M2OR odorant receptor database

target: T1, OR2B3 (Homo sapiens) (UniProt O76000); conditions: stereoisomer not certain
T1 sequence (whole entry): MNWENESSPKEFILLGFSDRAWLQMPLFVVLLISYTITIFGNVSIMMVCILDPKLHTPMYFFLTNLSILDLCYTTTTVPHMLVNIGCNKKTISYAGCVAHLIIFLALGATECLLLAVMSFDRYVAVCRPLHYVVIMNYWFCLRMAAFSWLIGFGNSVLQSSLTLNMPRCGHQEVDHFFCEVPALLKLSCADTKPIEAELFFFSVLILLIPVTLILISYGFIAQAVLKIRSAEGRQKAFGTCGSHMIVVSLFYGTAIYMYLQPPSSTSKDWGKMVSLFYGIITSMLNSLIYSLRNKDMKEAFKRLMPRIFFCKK
Procedure, shortened: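 Each receptor–molecule pair is labelled responsive or non-responsive (inactive) according to whether the original authors judged the measured signal statistically different from baseline. The data were taken from the main text and supplementary material of published papers and checked for typos and inconsistencies. Assay methods differed by source, with transient luciferase assays in mammalian cell lines being common.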
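Note: active if original authors judged signal statistically different from baseline.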

Row | SMILES | odorant receptor agonist call
1 | CCc1ccc(CC(C)(C)C=O)cc1 | inactive
2 | CCCCCCCCC(OC(C)=O)OC(C)=O | inactive
3 | CCCCCC1COCCC1OC(C)=O (stereo not drawn) | inactive
4 | Cc1occc(=O)c1OC(=O)C(C)C | inactive
5 | CC=CC(=O)C1C(C)=CCCC1(C)C (stereo not drawn) | inactive
6 | CC1=C(O)C(=O)OC1C (stereo not drawn) | inactive
7 | CC1CC(C)(c2ccccc2)CO1 (stereo not drawn) | inactive
8 | CC1=NC(C)C(C)S1 (stereo not drawn) | inactive
9 | CC1=C(O)C(=O)C(C)O1 (stereo not drawn) | inactive
10 | CCCCCCC=CCCC=O | inactive
11 | CCOC(=O)CC1(C)OCCO1 | inactive
12 | CCCC(C)C(=O)OCC (stereo not drawn) | inactive
13 | COc1ccc(C)cc1 | inactive
14 | CC(=O)C=CC1=C(C)CCCC1(C)C | active
15 | OCc1ccccc1 | inactive
16 | CC(C)(C)C1CCCCC1OCCCCO (stereo not drawn) | inactive
17 | CCCCC1CCC(=O)O1 (stereo not drawn) | inactive
18 | C=CC(C)(CCC=C(C)C)OC(C)=O (stereo not drawn) | inactive
19 | CCC(=O)C=CC1C(C)=CCCC1(C)C (stereo not drawn) | inactive
20 | CC(C)CCCC(C)(C)O | inactive
21 | Cc1ccc(C(C)C)cc1O | inactive
22 | CCC=C(C)C(O)CCCCC (stereo not drawn) | inactive
23 | CC(CC=O)c1ccc(C(C)(C)C)cc1 (stereo not drawn) | inactive
24 | C=CCOC(=O)COCCC(C)C | inactive
25 | CCCCCC1C(=O)CCC1CC(=O)OC (stereo not drawn) | inactive
26 | CC1=CCC2CC1C2(C)C (stereo not drawn) | inactive
27 | CC(C)=CCCC(C)CC=O (stereo not drawn) | inactive
28 | COC1CC2CC1C1CC(C=O)CC21 (stereo not drawn) | inactive
